Measured values as given in ChEMBL document CHEMBL3352236, “Discovery and molecular modeling of novel 1-indolyl acetate--5-nitroimidazole targeting tubulin polymerization as antiproliferative agents” (Eur J Med Chem, 2014).

Legend:
HeLa = test: Antiproliferative activity against human HeLa cells after 24 to 48 hrs by CKK8 assay; format: functional, cell-based
Outline: (§1)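 CCK-8 assay. 1–5 × 10³ cells per well grown at 37 °C for 12 h, then exposed to rising compound concentrations in 10% FBS for 24 or 48 h. CCK-8 dye added and incubated 1–2 h at 37 °C, […]. Percent inhibition or IC50 taken relative to DMSO-treated control wells.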

U-251 = test: Antiproliferative activity against human U251 cells after 24 to 48 hrs by CKK8 assay; format: functional, cell-based; outline: as §1
[1] = Cytotoxicity against human macrophages assessed as reduction in cell viability after 24 hrs by MTT assay; format: cell-based, Macrophage
Outline: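 Human macrophages at 5*10⁵ cells per well treated with a range of compound concentrations for 24 h at 37 °C, 5% CO₂. MTT (4 mg/mL) added and left 4 h, then centrifugation at 1200 rcf for 5 min and formazan dissolved in DMSO. Absorbance read at 570 nm. Triplicate wells, assay run three times, mean CC50 (50% viability loss) ± SD reported.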

Tubulin = Tubulin (Bos taurus, UniProt Q6B856+Q862L2+Q862F3); test: Inhibition of bovine brain tubulin preincubated for 20 mins by turbidimetry
A549 = test: Antiproliferative activity against human A549 cells after 24 to 48 hrs by CKK8 assay; format: functional, cell-based; outline: as §1

Compound	IC50 (HeLa) [µM]	IC50 (U-251) [µM]	IC50 (Tubulin) [µM]	IC50 (A549) [µM]	CC50 at 24 h [1] [µM]
O=C(OCCn1c([N+](=O)[O-])cnc1/C=C\c1ccccc1Br)c1c[nH]c2ccccc12	4.12	3.09	112.2	5.11	145
COc1ccccc1/C=C\c1ncc([N+](=O)[O-])n1CCOC(=O)c1c[nH]c2ccccc12	3.23	4.09	21.4	3.11	77
COc1ccc(/C=C\c2cc(OC)c(OC)c(OC)c2)cc1O [COMBRETASTATIN A4]	1.44	0.54	–	2.79	–
O=C(OCCn1c([N+](=O)[O-])cnc1/C=C\c1ccc(Br)cc1)c1c[nH]c2ccccc12	4.8	3.89	123.3	5.55	98
O=C(OCCn1c([N+](=O)[O-])cnc1/C=C/c1ccc(Cl)cc1)c1c[nH]c2ccccc12	3.77	3.23	98.8	4.51	104
Cc1cccc(/C=C\c2ncc([N+](=O)[O-])n2CCOC(=O)c2c[nH]c3ccccc23)c1	3.77	3.02	75.3	4.32	154
O=C(OCCn1c([N+](=O)[O-])cnc1/C=C\c1cccc2ccccc12)c1c[nH]c2ccccc12	10.1	12.8	186.5	7.02	158
O=C(OCCn1c([N+](=O)[O-])cnc1/C=C\c1ccccc1)c1c[nH]c2ccccc12	13.6	16.9	204.1	8.43	105
Cc1ccccc1/C=C\c1ncc([N+](=O)[O-])n1CCOC(=O)c1c[nH]c2ccccc12	4.43	2.79	67.2	4.02	202
O=C(OCCn1c([N+](=O)[O-])cnc1/C=C\c1cccc([N+](=O)[O-])c1)c1c[nH]c2ccccc12	2.01	2.81	19.5	2.86	123

Further compounds by falling IC50 (HeLa), results first:

IC50 (HeLa) [µM]	IC50 (U-251) [µM]	IC50 (Tubulin) [µM]	IC50 (A549) [µM]	Compound	CC50 at 24 h [1] [µM]
4.81	3.87	162	6.03	O=C(OCCn1c([N+](=O)[O-])cnc1/C=C\c1cccc(Br)c1)c1c[nH]c2ccccc12	164
4.21	4.08	103	5.02	O=C(OCCn1c([N+](=O)[O-])cnc1/C=C/c1cccc(Cl)c1)c1c[nH]c2ccccc12	156
4.01	2.76	67.7	4.09	COc1cccc(/C=C\c2ncc([N+](=O)[O-])n2CCOC(=O)c2c[nH]c3ccccc23)c1	89
3.88	3.07	50.3	3.97	COc1ccc(/C=C\c2ncc([N+](=O)[O-])n2CCOC(=O)c2c[nH]c3ccccc23)cc1	106
3.1	2.98	71.2	4.24	O=C(OCCn1c([N+](=O)[O-])cnc1/C=C/c1ccccc1Cl)c1c[nH]c2ccccc12	132
2.28	3.11	45.2	3.88	Cc1ccc(/C=C\c2ncc([N+](=O)[O-])n2CCOC(=O)c2c[nH]c3ccccc23)cc1	123
1.79	2.03	6.9	2.01	O=C(OCCn1c([N+](=O)[O-])cnc1/C=C\c1ccc([N+](=O)[O-])cc1)c1c[nH]c2ccccc12	200
1.24	1.11	6.3	2.12	O=C(OCCn1c([N+](=O)[O-])cnc1/C=C\c1ccccc1[N+](=O)[O-])c1c[nH]c2ccccc12	109
1.05	0.87	2.4	2	O=C(OCCn1c([N+](=O)[O-])cnc1/C=C\c1ccc(Cl)cc1Cl)c1c[nH]c2ccccc12	287
